Compound activity (PubChem)
Shown are actives, neighbours in structure and some others; about 3.7% of the full set was active somewhere.
Mdm2 ligase inh: inhibitors of human Mdm2 E3 ubiquitin ligase; Q00987; signal enhancement, % at 5 µM; cell-based MDM2 ubiquitination luciferase reporter, 2 h; 0 = plate control, 100 = twice control, blank-subtracted; hit rate 0.11% among 210,000;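 active means signal enhancement of 30% or more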;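 further: luminescence tracks abundance of the self-degrading MDM2-luciferase fusion protein; higher signal means inhibition of MDM2 E3 ligase activity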
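system = mammalian cells stably expressing self-ubiquitinating, self-degrading MDM2 E3–luciferase fusion | quantity = 2000 cells per well seeded | incubation = 4 h cell settling then 2 h compound exposure, 37 °C | signal = SteadyLite luminescence, 15 min reagent step | benchmarks = plate control and blank wells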
Mdm2-MdmX inh: inhibitors of human Mdm2/MdmX interaction | O15151+Q00987 | SaOS-2 split-luciferase Mdm2/MdmX complementation, luminescence | inhibition, % at 8 µM | hit rate 3% among 330,000 | AID 485346;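 active means inhibition of at least 50% at 8 µM in the primary screen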
B2AR ag: human beta-2 adrenergic receptor agonism by FAP; P07550; Am2.2-beta2AR cells, FAP receptor internalization, flow cytometry; response, % (concentration not given with the values); hit rate 0.43% among 340,000;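 active means response above a set limit, near 3 SD of response in nonfluorescent compounds, cut at about 42% in these data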
Target sequence (P07550 whole entry, looked up): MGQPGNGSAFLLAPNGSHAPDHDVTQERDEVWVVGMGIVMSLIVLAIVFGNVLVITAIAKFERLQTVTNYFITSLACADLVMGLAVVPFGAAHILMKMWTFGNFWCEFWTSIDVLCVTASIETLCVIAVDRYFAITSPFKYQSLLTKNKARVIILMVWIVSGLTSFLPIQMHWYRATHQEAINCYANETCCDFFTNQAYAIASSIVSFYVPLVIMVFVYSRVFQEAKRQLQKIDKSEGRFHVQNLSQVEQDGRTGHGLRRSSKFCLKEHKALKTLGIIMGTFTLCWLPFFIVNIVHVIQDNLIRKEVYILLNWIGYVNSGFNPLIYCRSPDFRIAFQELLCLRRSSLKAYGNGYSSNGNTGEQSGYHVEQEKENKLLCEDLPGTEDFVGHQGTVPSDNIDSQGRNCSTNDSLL
Dynein transport: dynein cargo transport inhibition. 3617.4 mouse cells, GR-EGFP nuclear translocation imaging; test concentration mostly 20 µM; stimulated with dexamethasone, 1 µM; active compounds read low. z-score, hits read low. hit rate 0.47% among 220,000. AID 1381;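 active means plate z-score of nuclear minus cytoplasmic receptor signal below a set negative limit, without overly bright fluorescence or cell loss, cut at about -3.5 in these data, passing the limit was not always enough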;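 further: z-score of nuclear minus cytoplasmic ring GR-EGFP intensity difference per well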
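Buffer or medium: tetracycline-free induction medium containing charcoal-stripped FBS / Reagent: dexamethasone agonist, 1.0 µM final, for 30 min / Technique: automated 10x imaging of fixed Hoechst-stained cells / Times: induction 48 h, compound 1 h, agonist 30 min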
XBP1 UPR activ: adaptive UPR (XBP1) activation; AID 463104; CHO-XBP1 luciferase reporter, IRE1-XBP1 UPR activation, luminescence; percent of tunicamycin response, DMSO as zero; hit rate 0.33% among 330,000; activation, % at 20 µM;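 active means versus positive control, 20 µM dose yields 30% or more activation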;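 further: 100% = tunicamycin at 10 µg/mL and 0% = DMSO only wells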
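Material: CHO-XBP1 cells stably carrying IRE1-XBP1-driven luciferase reporter | Medium: F12 with 10% serum | Compound dosing: 20 µM single concentration, DMSO 1% | Incubation: Overnight seeding at 37 °C, 6 h compound treatment at 37 °C | Detection: Steady-Glo luminescence read | Read-out basis: % activation of reporter signal versus tunicamycin and DMSO controls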
CHOP UPR activ: activators of apoptotic arm of unfolded protein response (CHOP). CHO-CHOP luciferase reporter, UPR activation, luminescence; percent of tunicamycin response over DMSO baseline. activation, % at 10 µM. hit rate 0.34% among 330,000;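 active means at 10 µM dose, activation of 40% or more, normalized to positive control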;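 further: 100% = tunicamycin at 10 µg/mL and 0% = DMSO alone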
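Material: CHO-CHOP cells, stable luciferase reporter of PERK-eIF2a-CHOP signalling; quantity: 500 reporter cells seeded per well; buffer or medium: F12 medium containing 10% fetal bovine serum; compound: one dose, 10 µM in 0.5% DMSO; incubation: 6 h compound treatment, 37 °C; measured by: Steady-Glo luciferase luminescence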
Mdm2 MdmX conf: human Mdm2/MdmX binding inhibition, confirmed; shares compounds with Mdm2-MdmX inh; luminescent assay; inhibition, % at 8 µM; hit rate 55% among 10,000; in the data active means inhibition above about 40%
FLuc counter: counter-screen for Mdm2/MdmX inhibitors: full-length luciferase; shares compounds with Mdm2-MdmX inh; SaOS-2 full-length luciferase counterscreen, luminescence; inhibition, % at 8 µM; hit rate 77% among 6,200; AID 504607;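 active means mean inhibition at 8 µM reaching about 37%, which flags the compound as non-specific, limit read from the data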;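 further: p53-null SaOS-2 cells with luciferase driven by a doxycycline-inducible promoter; compound on cells about two nights before reading with doxycycline added after day one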
An asterisk follows results filed as active; · = not tested or not shown.

SMILES	Mdm2 ligase inh	Mdm2-MdmX inh	B2AR ag	Dynein transport	XBP1 UPR activ	CHOP UPR activ	Mdm2 MdmX conf	FLuc counter
O=C(COc1ccccc1)N1CCN(CCN2C(=O)c3cccc4cccc(c34)C2=O)CC1	-7	21	-7	0.17	-2	-1	·	·
COC(=O)C1=C(c2ccc(F)cc2OCc2ccccc2)C[C@@H]2CC[C@H]1N2C(=O)N1CCC(O)(c2ccc(Cl)cc2)CC1	·	69*	2	·	6	13	29	·
C=C1C(=O)OC2CC(C)C3C=CC(=O)C3(C)C(O)C12 (centres undefined)	·	·	22	·	·	·	·	·
C=C1C(=O)O[C@@H]2C[C@@H](C)[C@@H]3C4OC4C(=O)[C@@]3(C)[C@@H](O)[C@H]12 (some centres undefined)	31*	101*	43*	-3.8*	-8	-5	100*	5
CC(=O)O[C@@H]1/C=C/[C@](C)(O)C[C@@H](C)C/C=C/[C@H]2[C@H](O)C(C)=C(C)[C@H]3[C@H](Cc4ccccc4)NC(=O)[C@@]123	·	72*	·	·	0	4	74*	49*
O=c1[nH]c(O)c(N=Nc2cc([N+](=O)[O-])ccc2O)c(=O)[nH]1	-6	·	-2	0.4	·	·	·	·
C=C1C(=O)[C@@]23C[C@H]4[C@@H]5[C@@]6(C)CCC[C@@]57[C@@H]2[C@@H](O)[C@@H]1C[C@H]3[C@H]7N4C6	·	100*	7	·	-4	2	90*	52*
CC(C)CCNC(=O)c1c(N)n(Cc2ccc3c(c2)OCO3)c2nc3ccccc3nc12	-13	24	2	-0.76	5	1	·	·
CC(C)=CCc1c(O)cc2c(c1O)C(=O)CC(c1ccc(O)cc1)O2 (centres undefined)	-19	29	3	-0.28	-1	-1	·	·
O=[N+]([O-])c1ccc(Cl)c([N+](=O)[O-])c1	·	87*	59*	·	-8	36	10	·
O=c1c2ccccc2nc(-c2ccccc2)n1-c1ccccc1	-12	8	-12	-0.2	-1	-1	·	·
O=C(COc1ccc(Cl)cc1)N(c1ccccc1Cl)C1CN2CCC1CC2 (centres undefined)	-11	45	4	1.5	-1	-1	·	·
C[C@@H]1O[C@@H](O[C@H]2C[C@@H](O)[C@]3(CO)[C@@H]4C(CC[C@]3(O)C2)[C@@]2(O)CC[C@H](C3COC(=O)C3)[C@@]2(C)C[C@H]4O)[C@H](O)[C@H](O)[C@H]1O (some centres undefined)	·	68*	3	·	-4	1	70*	24
CC(=O)c1c(C)n(Cc2ccccc2Cl)c2ccc(O)cc12	9	52*	2	-0.27	0	0	38	110*
CC1(C)C(C(=O)N2CCN(c3ccc(Cl)cc3)CC2)C1(C)C	·	-29	-3	·	1	3	·	·
CC(C)c1ccc(N=Cc2c(O)n(C3CC3)c(=S)[nH]c2=O)cc1	2	18	-5	0.023	1	6	·	·
c1ccc2c(c1)OCC(C1=NCCN1)O2 (centres undefined)	·	57*	-7	0.37	-3	2	16	·
CCOC(=O)C1(c2ccccc2)CCN(CCC(C#N)(c2ccccc2)c2ccccc2)CC1	·	63*	35	·	-7	1	32	·
CN(C)/C=C1/C(=O)NC(=O)N(CCNc2ncc(C(F)(F)F)cc2Cl)C1=O	0	13	25	-1.1	0	0	·	·
Cc1ccc2c(c1)C1CN(C)CCC1N2C(=O)c1cn(-c2ccccc2)nc1-c1ccccc1 (centres undefined)	-14	73*	19	0.11	0	-1	36	76*
CC12CCC(O)CC1CCC1C2CCC2(C)C(C3=CC(=O)OC3)CCC12O (centres undefined)	·	·	10	·	·	·	·	·
O=c1c2ccccc2nc(/C=C/c2ccccc2F)n1-c1ccccc1O	·	49	4	·	-7	2	·	·
C=C1[C@@H](C)[C@H]2[C@H](Cc3ccccc3)NC(=O)[C@]23OC(=O)/C=C/[C@H](O)CCC[C@@H](C)C/C=C/[C@H]3[C@@H]1O	·	82*	12	·	-6	3	71*	53*
